# An excerpt weighted towards active compounds, which were near 1.3% of everything screened.
# CHT allo act – CHT positive allosteric modulators, primary screen, cell-based, membrane potential dye, choline EC20; High affinity choline transporter 1 (Homo sapiens), Q9GZV3; AID 488977, 2010; CHT-expressing cells; active compounds read high; LV-AA mutant CHT in HEK293 cells; 0.49% of 310,000 active; B-score at 10 µM;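 active = initial fluorescence not abnormally high and integrated response B-score, plate-corrected, over 3 SD above library mean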
# Target sequence (Q9GZV3 whole entry, looked up): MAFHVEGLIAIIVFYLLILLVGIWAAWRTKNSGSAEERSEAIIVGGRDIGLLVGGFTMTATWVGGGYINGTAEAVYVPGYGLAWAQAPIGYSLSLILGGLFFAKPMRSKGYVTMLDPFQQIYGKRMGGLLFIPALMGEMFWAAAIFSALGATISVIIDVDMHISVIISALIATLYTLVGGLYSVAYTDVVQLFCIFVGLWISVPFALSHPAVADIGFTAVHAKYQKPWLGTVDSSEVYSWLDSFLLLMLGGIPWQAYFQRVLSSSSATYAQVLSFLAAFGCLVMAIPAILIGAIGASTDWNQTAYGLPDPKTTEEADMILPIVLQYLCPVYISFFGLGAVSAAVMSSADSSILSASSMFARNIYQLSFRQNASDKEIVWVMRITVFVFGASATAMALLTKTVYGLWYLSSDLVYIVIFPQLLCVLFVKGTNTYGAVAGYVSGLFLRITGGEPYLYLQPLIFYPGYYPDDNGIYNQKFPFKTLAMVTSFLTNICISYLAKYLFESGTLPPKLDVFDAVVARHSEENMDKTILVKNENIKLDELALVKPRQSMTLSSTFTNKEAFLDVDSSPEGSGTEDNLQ
# CHT block – inhibitors of human choline transporter CHT. High affinity choline transporter 1 (Homo sapiens), Q9GZV3. CHT-expressing cells, membrane potential dye, choline response; active compounds read low. B-score at 10 µM. 0.86% of 310,000 active;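 active = B-score over 3 SD under the library average, and starting fluorescence ratio not unusually high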;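 note: choline stimulus applied at its EC90 after an EC20 pre-addition; B-score computed on integrated fluorescence ratio after choline addition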
# proCasp3 act – activators of human procaspase-3 D3A mutant, primary screen, biochemical, absorbance, PC-3 D3A mutant, single concentration. Caspase-3 (Homo sapiens), P42574. recombinant procaspase-3 D3A, Ac-DEVD-pNA absorbance 405 nm. activation, % at 8.5 µM. 0.11% of 330,000 active. AID 463141, 2010;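 active = activation above the mean of all tested compounds plus 3 SD, cut at about 21% in these data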
#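 Assay system: Autoprocessing-dead procaspase-3 D3A mutant enzyme; also added: Ac-DEVD-pNA; doses: one concentration, 8.5 µM nominal, 0.8% DMSO; times: 1 h compound preincubation, 2 h substrate hydrolysis at 25 °C; technique: 405 nm absorbance of p-nitroaniline, reads at 0 and 120 min; measure: % activation between DMSO and enzyme-spiked controls; repeats: single replicate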
# proCasp7 act – procaspase-7 activators, primary screen, counter-screen for procaspase-3 activator project, biochemical, absorbance, HTS, human; recombinant procaspase-7, Ac-DEVD-pNA absorbance 405 nm; D23A/D198A/D206A triple mutant, cannot self-cleave; scale: DMSO 0, 5 µM enzyme 100; activation, % at 8.5 µM; 0.093% of 330,000 active; AID 463210, 2010;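 active = percent activation above the screen-wide mean plus 3 SD, cut at about 25% in these data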
#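 System: Procaspase-7 triple mutant (PC-7 D3A); measure: % activation from two-timepoint absorbance difference, scaled to controls; times: 1 h compound preincubation, 2 h substrate cleavage, 25 °C; also added: Ac-DEVD-pNA substrate, 400 µM as added; measured by: Epi-absorbance of released pNA at 405 nm, two timepoints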
# CHT inh conf – CHT inhibitors, confirmation, cell-based, membrane potential dye, duplicate | AID 493221, 2011 | 70% of 2,400 active | CHT activity remaining % of control (active compounds read low), % at 10 µM | CHT-expressing cells, choline membrane potential dye; LV-to-AA substituted CHT, HEK293 cells | shares compounds with CHT block;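 active = choline transporter activity left, mean of duplicates at 10 µM, below buffer-only control mean minus 3 SD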;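 note: depolarization triggered by choline at its EC90 following an EC20 pre-addition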
# HEK293 CHT ctr – membrane potential effects in parental HEK293, counter-screen for CHT inhibitor project, cell-based, membrane potential dye. shares compounds with CHT block. AID 493222, 2011. membrane potential ratio readout (active if shifted either direction beyond buffer ±3SD; no single direction) at 10 µM. 4% of 2,400 active. choline response; active = decrease or increase beyond buffer ±3SD;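 note: parental cells lack the transporter so any hit is non-specific; ratio is peak minus trough fluorescence over baseline after EC90 choline challenge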
# Numbers stand for hits; . = inactive; / = no result given.
SMILES,CHT allo act,CHT block,proCasp3 act,proCasp7 act,CHT inh conf,HEK293 CHT ctr
O=C(CCl)N(C1CCCC1)C1CCS(=O)(=O)C1 (stereo unspecified),.,-5.1,.,.,.,.
Cc1ccc(S(=O)(=O)N2CCC3(CC2)OCCO3)s1,.,.,.,.,/,/
CC(C)CCNC(=S)Nc1ccc([N+](=O)[O-])cc1,.,-8.68,.,.,22.7%,.
Cc1ccc([C@H]2C(C(=O)O)=CC[C@@H](c3ccc(C)cc3)N2S(=O)(=O)c2ccccc2C)cc1,/,/,.,.,/,/
CC1=NOC(=O)/C1=C/c1ccc(O)c(Br)c1,.,-9.6,.,.,21%,.
CCCCCc1cc(=O)oc2c(C(CCN3CCCCC3)c3cc(OC)c(OC)c(OC)c3)c(OC)cc(OC)c12 (stereo unspecified),.,-6.1,.,.,51%,.
CCc1cccc(CC)c1NC(=O)c1cccc(NC(=O)c2ccccc2)c1,.,-5.63,.,.,64.6%,.
CCn1c(SCc2nc3ccccc3s2)nnc1-c1cccs1,.,.,.,.,/,/
CC1CCCN(C(=O)C2CCC(CNc3c(N4CCCCC4)c(=O)c3=O)CC2)C1 (stereo unspecified),.,-5.95,.,.,.,.
C=CCNC(=S)N1CCN(Cc2ccc3c(c2)OCO3)CC1,.,.,.,.,/,/
Cn1c(-c2ccccc2O)cc2ccccc21,.,-8.06,.,.,50.6%,.
COc1cc(OC)c2c(-c3ccccc3)cc(=O)oc2c1C(CCN1CCCCC1)c1ccc2c(c1)OCO2 (stereo unspecified),.,-9.5,.,.,45%,.
CCOC(=O)c1sc(NC(=O)CCN2C(=O)c3cccc([N+](=O)[O-])c3C2=O)c(C(=O)OCC)c1C,.,-7.4,.,.,56%,.
COc1ccccc1NC(=O)C1CCCN(c2nc(C)cc(C)n2)C1 (stereo unspecified),.,-5.7,.,.,.,.
Cc1ccc(CSc2nc3nc(C)cc(C)n3n2)cc1,.,.,.,.,/,/
Cc1ccccc1NC1=C/C(=N\S(=O)(=O)c2ccc(C(=O)O)cc2)c2ccccc2C1=O,.,.,.,.,/,/
O=C1/C(=C\c2ccccn2)SC(=S)N1c1ccc(S(=O)(=O)Nc2nccs2)cc1,.,-7,.,.,.,.
Cc1nnc(SCc2nc3ccccc3[nH]2)s1,.,.,.,.,/,/
NS(=O)(=O)c1ccc(CNc2ccc3ccccc3n2)cc1,.,-9.28,.,.,21.4%,.
CCc1cccc(CC)c1NC(=O)c1cccc(S(=O)(=O)N2CCN(C)CC2)c1,.,-5.82,/,/,38.9%,.
COc1ccc(C)cc1NC(=O)CNC(c1ccccc1)c1ccc(C)cc1 (stereo unspecified),.,.,.,.,/,/
CN1CCN(CC(=O)Nc2nc(-c3c[nH]c4ccccc34)cs2)CC1,.,-5.4,.,.,64.3%,.
COCCn1c(CN2CCN(c3cccc(Cl)c3)CC2)nc2c1c(=O)n(C)c(=O)n2C,.,-7.3,.,.,-5.6%,.
COc1ccc(CSc2nc3nc(C)cc(C)n3n2)cc1F,.,-6,.,.,46%,.
CC1=NN(c2ccc(C(=O)O)cc2)C(=O)/C1=C/c1ccc(-c2ccccc2F)o1,.,.,.,.,/,/
CCN(C(=O)COC(=O)c1c2c(nc3ccccc13)/C(=C/c1ccccc1)CC(C)C2)C1CCS(=O)(=O)C1 (stereo unspecified),.,.,.,.,/,/
COc1ccc(N(C)S(=O)(=O)c2cccc(C(=O)NC3CCC(C)CC3)c2)cc1 (stereo unspecified),.,-6.32,.,.,65.3%,.

# Compound activity: PubChem, several laboratories
